According to ChEMBL document CHEMBL2429859, “Inhibiting aberrant signal transducer and activator of transcription protein activation with tetrapodal, small molecule Src homology 2 domain binders: promising agents against multiple myeloma” (J Med Chem, 2013):
Active and inactive are the calls of the source. The calls are words filed in the database; no cut-off is given here.

Columns and labels:
[1] = molecular target: Tyrosine-protein kinase JAK1 (Homo sapiens) (UniProt P23458); test: Inhibition of JAK1 (unknown origin) assessed as residual activity at 5 uM relative to control
Chain of Tyrosine-protein kinase JAK1 (Homo sapiens) (P23458 whole entry, the tested form may be a part): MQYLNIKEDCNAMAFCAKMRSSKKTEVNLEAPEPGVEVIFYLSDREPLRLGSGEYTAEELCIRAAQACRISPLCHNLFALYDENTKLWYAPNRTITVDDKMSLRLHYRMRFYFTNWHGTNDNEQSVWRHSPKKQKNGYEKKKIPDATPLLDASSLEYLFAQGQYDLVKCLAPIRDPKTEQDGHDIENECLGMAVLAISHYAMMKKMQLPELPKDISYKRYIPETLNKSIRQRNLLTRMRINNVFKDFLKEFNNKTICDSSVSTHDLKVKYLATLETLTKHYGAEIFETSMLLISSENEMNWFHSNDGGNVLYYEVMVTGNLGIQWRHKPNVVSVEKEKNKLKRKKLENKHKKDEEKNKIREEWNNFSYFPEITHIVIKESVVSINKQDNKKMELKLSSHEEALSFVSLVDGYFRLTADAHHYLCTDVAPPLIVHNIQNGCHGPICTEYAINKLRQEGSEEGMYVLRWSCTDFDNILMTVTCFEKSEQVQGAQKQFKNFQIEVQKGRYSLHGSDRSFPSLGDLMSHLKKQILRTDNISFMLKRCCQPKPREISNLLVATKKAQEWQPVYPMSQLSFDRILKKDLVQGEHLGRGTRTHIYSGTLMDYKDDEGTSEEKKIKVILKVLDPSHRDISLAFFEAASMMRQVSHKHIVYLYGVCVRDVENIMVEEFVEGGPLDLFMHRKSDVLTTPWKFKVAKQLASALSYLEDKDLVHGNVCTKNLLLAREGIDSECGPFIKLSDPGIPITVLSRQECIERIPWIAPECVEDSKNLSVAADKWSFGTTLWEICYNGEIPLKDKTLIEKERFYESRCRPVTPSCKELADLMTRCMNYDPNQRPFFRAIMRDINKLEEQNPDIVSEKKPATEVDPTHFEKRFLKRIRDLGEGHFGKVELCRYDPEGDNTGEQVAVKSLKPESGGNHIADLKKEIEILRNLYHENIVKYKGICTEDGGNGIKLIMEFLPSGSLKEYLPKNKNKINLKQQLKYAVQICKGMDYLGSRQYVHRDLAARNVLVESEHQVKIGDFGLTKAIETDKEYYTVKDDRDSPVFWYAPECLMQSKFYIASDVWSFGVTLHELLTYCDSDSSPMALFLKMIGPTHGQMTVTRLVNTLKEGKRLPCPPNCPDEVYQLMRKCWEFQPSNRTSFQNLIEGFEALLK
Outline: (§1)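 Kinase profiling used a KinomeScan at 5 µM across 132 kinases, including 37 with SH2 domains.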

[2] = Cytotoxicity against BMNC isolated from multiple myeloma patient assessed as inhibition of hematopoietic progenitor colony formation at 30 uM; conditions: human
JJN-3 [3] = test: Inhibition of total Stat3 level in human JJN-3 cells at 10 to 30 uM after 6 hrs by Western blot analysis; format: functional, cell-based
Outline: (§2)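 Treated cells were washed in cold PBS and lysed 30 min on ice in Tris-HCl pH 7.4/NaCl/EDTA/1% NP-40 with PMSF, vanadate and protease inhibitors. Lysates were Bradford-normalized, and 10-30 µg protein was run on 7-10% SDS-PAGE and transferred to PVDF. Blots were blocked in 5% BSA/TBST, probed overnight at 4 °C, then with HRP secondary, and detected by ECL.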

RPMI-8226 [4] = test: Induction of apoptosis in human RPMI8226 cells at 10 to 20 uM by annexin V/propidium iodide staining-based flow cytometric analysis; format: functional, cell-based; conditions: TDE = time-dependent effect
Outline: (§3)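 Apoptosis was measured by flow cytometry of Annexin V and propidium iodide staining. Viable, early apoptotic and late apoptotic cells were scored by quadrant, with time points at 24 and 48 h.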

[5] = molecular target: T1, Tyrosine-protein kinase JAK3 (Homo sapiens) (UniProt P52333); test: Inhibition of JAK3 JH1 domain (unknown origin) assessed as residual activity at 5 uM relative to control; outline: as §1
T1 sequence (whole entry): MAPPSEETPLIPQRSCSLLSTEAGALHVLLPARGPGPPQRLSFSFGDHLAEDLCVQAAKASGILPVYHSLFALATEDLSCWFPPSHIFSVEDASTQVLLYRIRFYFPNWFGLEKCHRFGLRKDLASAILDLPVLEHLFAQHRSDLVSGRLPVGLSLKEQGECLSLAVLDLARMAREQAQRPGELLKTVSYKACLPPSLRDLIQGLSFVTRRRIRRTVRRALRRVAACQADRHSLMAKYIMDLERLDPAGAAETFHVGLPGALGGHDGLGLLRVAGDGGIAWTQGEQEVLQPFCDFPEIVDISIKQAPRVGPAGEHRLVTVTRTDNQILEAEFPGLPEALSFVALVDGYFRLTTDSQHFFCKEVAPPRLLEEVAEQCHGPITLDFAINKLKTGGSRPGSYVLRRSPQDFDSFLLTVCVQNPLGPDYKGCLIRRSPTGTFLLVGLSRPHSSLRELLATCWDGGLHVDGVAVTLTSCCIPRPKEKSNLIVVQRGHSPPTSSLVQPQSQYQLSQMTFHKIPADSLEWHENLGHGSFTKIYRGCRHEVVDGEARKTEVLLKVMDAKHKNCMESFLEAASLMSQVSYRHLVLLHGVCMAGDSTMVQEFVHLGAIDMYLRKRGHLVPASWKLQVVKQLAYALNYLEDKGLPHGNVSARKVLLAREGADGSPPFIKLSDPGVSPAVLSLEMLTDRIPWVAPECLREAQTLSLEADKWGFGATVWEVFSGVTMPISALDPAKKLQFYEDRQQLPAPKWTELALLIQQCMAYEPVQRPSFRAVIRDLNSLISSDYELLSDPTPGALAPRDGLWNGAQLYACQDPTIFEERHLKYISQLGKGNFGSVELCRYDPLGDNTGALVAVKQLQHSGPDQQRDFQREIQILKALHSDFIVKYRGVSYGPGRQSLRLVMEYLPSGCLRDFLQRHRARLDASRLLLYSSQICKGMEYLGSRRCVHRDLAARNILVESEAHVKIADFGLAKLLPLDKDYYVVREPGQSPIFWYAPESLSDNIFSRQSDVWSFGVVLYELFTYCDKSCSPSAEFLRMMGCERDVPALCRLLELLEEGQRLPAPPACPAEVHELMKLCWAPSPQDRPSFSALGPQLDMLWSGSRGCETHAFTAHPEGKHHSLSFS

JJN-3 [6] = test: Induction of apoptosis in human JJN-3 cells assessed as induction of PARP cleavage at 10 to 30 uM by Western blot analysis; format: functional, cell-based; outline: as §2
[7] = Cytotoxicity against CD138-positive BMNC isolated from multiple myeloma patient assessed as cell viability at 20 uM; format: functional; conditions: Homo sapiens, read-out: Activity
Outline: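 Bone marrow mononuclear cells were isolated by Ficoll-Paque separation from 6 myeloma patient aspirates, cultured, and treated with compound. Cells were stained for CD138 and Annexin V, and the decrease in CD138+ (myeloma) and CD138- (non-myeloma) populations was reported.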

[8] = molecular target: Signal transducer and activator of transcription 3 (Homo sapiens, UniProt P40763); test: Inhibition of Stat3-mediated luciferase expression in human 8226 cells at 7.5 to 15 uM after 6 hrs relative to control; format: cell-based
Chain of Signal transducer and activator of transcription 3 (P40763 whole entry): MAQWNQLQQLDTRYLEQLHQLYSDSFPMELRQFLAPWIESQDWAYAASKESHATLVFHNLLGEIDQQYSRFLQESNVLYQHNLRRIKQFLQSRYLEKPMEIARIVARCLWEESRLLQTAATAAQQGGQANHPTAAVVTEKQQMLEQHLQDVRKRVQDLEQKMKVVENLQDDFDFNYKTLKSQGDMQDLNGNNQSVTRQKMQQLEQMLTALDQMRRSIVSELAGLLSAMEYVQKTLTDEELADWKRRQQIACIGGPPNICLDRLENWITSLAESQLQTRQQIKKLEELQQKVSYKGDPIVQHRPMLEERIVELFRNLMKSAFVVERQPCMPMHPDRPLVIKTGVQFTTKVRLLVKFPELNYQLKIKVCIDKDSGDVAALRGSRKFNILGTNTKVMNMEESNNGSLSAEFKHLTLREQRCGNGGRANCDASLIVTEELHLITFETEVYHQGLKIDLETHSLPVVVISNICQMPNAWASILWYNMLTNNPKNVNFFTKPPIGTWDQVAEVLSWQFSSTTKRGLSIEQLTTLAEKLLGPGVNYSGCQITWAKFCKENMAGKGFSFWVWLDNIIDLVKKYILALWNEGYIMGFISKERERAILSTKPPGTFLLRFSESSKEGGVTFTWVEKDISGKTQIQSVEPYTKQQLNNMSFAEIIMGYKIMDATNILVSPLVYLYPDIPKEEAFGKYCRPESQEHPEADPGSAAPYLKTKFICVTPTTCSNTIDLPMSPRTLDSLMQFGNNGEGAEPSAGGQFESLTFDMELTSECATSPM
Outline: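 Myeloma cells stably carried a Stat3-driven firefly luciferase reporter (puromycin-selected) and a CMV-driven Renilla luciferase internal control (hygromycin-selected), each selected for 2 weeks. After drug treatment, dual luciferase activity was read as relative luciferase units, firefly/Renilla.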

JJN-3 [9] = test: Inhibition of total Stat3 level in human JJN-3 cells at 5 to 10 uM after 6 hrs by Western blot analysis; format: functional, cell-based; outline: as §2
RPMI-8226 [10] = test: Induction of apoptosis in human RPMI8226 cells at 10 to 15 uM by annexin V/propidium iodide staining-based flow cytometric analysis; format: functional, cell-based; conditions: TDE = time-dependent effect; outline: as §3
XG6 = test: Cytotoxicity against human XG6 cells assessed as cell viability at 7.5 uM after 72 hrs by MTT assay; format: functional, cell-based
Outline: (§4)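 Myeloma lines were seeded at 1-3 x 10^4 cells per well onto compound or vehicle, in triplicate, and cultured 72 h at 37 °C in 5% CO2. Viability was measured colorimetrically by MTT assay relative to DMSO control. EC50 was fitted to a standard dose-response curve where applicable.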

RPMI-8226 [11] = test: Cytotoxicity against human RPMI8226 cells assessed as cell viability at 7.5 uM after 72 hrs by MTT assay; format: functional, cell-based; outline: as §4

Activity [1] [%] | Activity [5] [%] | inhibition [8] [%] | SMILES | Activity [2] | inhibition (JJN-3 [3]) | Activity (RPMI-8226 [4]) | Activity (JJN-3 [6]) | viability at 20 µM [7] [%] | inhibition (JJN-3 [9]) | Activity (RPMI-8226 [10]) | Activity (XG6) | Activity (RPMI-8226 [11])
84 | 84 |  | Cc1ccc(S(=O)(=O)N(CC(=O)N(Cc2ccc(C3CCCCC3)cc2)c2ccc(C(=O)O)c(O)c2)Cc2ccccc2C(F)(F)F)cc1 | Non-toxic | inactive | tde | Active | > 50 |  |  |  | 
 |  | 50 | O=C(O)c1ccc(N(Cc2ccc(C3CCCCC3)cc2)C(=O)CN(Cc2ccccc2C(F)(F)F)S(=O)(=O)c2c(F)c(F)c(F)c(F)c2F)cc1O |  |  |  |  |  | inactive | tde | Active | Active
